In ChEMBL document CHEMBL3792308, “Synthesis and Evaluation of 2,6-Modified Purine 2'-C-Methyl Ribonucleosides as Inhibitors of HCV Replication” (ACS Med Chem Lett, 2016):

Tests used:
Hepatitis C virus = test: Antiviral activity against HCV infected in HuH7 Clone B cells assessed as inhibition of viral replication after 5 days by RT-PCR method; format: functional, organism-based, Hepacivirus hominis; settings: 120 h
Outline: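 Huh7 cells carrying a subgenomic HCV replicon; HCV RNA extracted and amplified to measure replication inhibition. Tested up to 10 μM, and EC50 and EC90 are reported.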

[1] = Cytotoxicity against human PBMC after 6 days by trypan blue exclusion assay; format: cell-based; settings: PBMC (peripheral blood mononuclear cells)
[2] = Cytotoxicity against human CEM cells after 6 days by trypan blue exclusion assay; format: cell-based; settings: CEM (CCRF-CEM) cells
[3] = Cytotoxicity against African green monkey Vero cells after 3 days by hemocytometry; format: cell-based; settings: chlorocebus sabaeus
[4] = Cytotoxicity against human HuH7 cells infected with HCV assessed as reduction in cellular rRNA level after 96 hrs by qRT-PCR analysis; format: cell-based, Huh-7
Outline: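 Huh7 toxicity was read in the same wells as the replicon assay, by extracting and amplifying cellular rRNA alongside HCV RNA.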

[5] = Drug metabolism in human HuH7 cells assessed as nucleoside monophosphate derivative formation at 50 uM after 4 hrs by LC-MS/MS analysis; format: ADME, cell-based; settings: huh-7, 4 h
Outline: (§1)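 Huh7 cells incubated with 50 μM compound for 4 h at 37 °C, then washed with phosphate-buffered saline. Intracellular metabolites extracted with 70% ice-cold methanol in water and identified by LC–MS/MS, with nucleoside mono-, di- and triphosphate levels quantified.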

[6] = Drug metabolism in human HuH7 cells assessed as nucleoside diphosphate derivative formation at 50 uM after 4 hrs by LC-MS/MS analysis; format: ADME, cell-based; settings: huh-7, 4 h; outline: as §1
[7] = Drug metabolism in human HuH7 cells assessed as nucleoside triphosphate derivative formation at 50 uM after 4 hrs by LC-MS/MS analysis; format: ADME, cell-based; settings: huh-7, 4 h; outline: as §1

SMILES	EC50 (Hepatitis C virus)	EC90 (Hepatitis C virus)	CC50 at 144 h [1]	CC50 at 144 h [2]	CC50 at 72 h [3]	CC50 at 96 h [4]	Drug metabolism [5]	Drug metabolism [6]	Drug metabolism [7]
COc1nc(OC)c2ncn([C@@H]3O[C@H](CO)[C@@H](O)[C@@]3(C)O)c2n1	> 10 µM	> 10 µM	> 100 µM	> 100 µM	> 100 µM	> 10 µM			
CCOC(=O)[C@H](C)NP(=O)(OC[C@H]1O[C@@H](n2cnc3c(NOC)nc(N)nc32)[C@](C)(O)[C@@H]1O)Oc1ccccc1 (stereo partly drawn)	0.3 µM	1 µM	> 100 µM	32 µM	> 100 µM	> 10 µM			
C[C@@]1(O)[C@H](O)[C@@H](CO)O[C@H]1n1cnc2c(N)nc(O)nc21	> 10 µM	> 10 µM	> 100 µM	> 100 µM	> 100 µM	> 10 µM			
C[C@@]1(O)[C@H](O)[C@@H](CO)O[C@H]1n1cnc2c(N)nc(ONC(=O)OCc3ccccc3)nc21	> 10 µM	> 10 µM	> 100 µM	> 100 µM	> 100 µM	> 10 µM			
CCOC(=O)[C@H](C)NP(=O)(OC[C@H]1O[C@@H](n2cnc3c(N=[N+]=[N-])nc(N)nc32)[C@](C)(O)[C@@H]1O)Oc1ccccc1 (stereo partly drawn)	2.4 µM	7.7 µM	> 100 µM	> 100 µM	> 100 µM	> 10 µM			
COc1nc(N)c2ncn([C@@H]3O[C@H](CO)[C@@H](O)[C@@]3(C)O)c2n1	> 10 µM	> 10 µM	> 100 µM	> 100 µM	> 100 µM	> 10 µM			
CONc1nc(N)c2ncn([C@@H]3O[C@H](CO)[C@@H](O)[C@@]3(C)O)c2n1	> 10 µM	> 10 µM	> 100 µM	> 100 µM	> 100 µM	> 10 µM			
COc1nc(N)nc2c1ncn2[C@@H]1O[C@H](COP(=O)(N[C@@H](C)C(=O)OCC(C)(C)C)Oc2cccc3ccccc23)[C@@H](O)[C@@]1(C)O (stereo partly drawn) [BMS-986094]	0.02 µM	0.04 µM	4.5 µM	8 µM	14 µM	0.8 µM			
C[C@@]1(O)[C@H](O)[C@@H](CO)O[C@H]1n1cnc2c(NO)nc(N)nc21	0.3 µM	5.5 µM	> 100 µM	> 100 µM	> 100 µM	> 10 µM			
CCOC(=O)[C@H](C)NP(=O)(OC[C@H]1O[C@@H](n2cnc3c(OC)nc(OC)nc32)[C@](C)(O)[C@@H]1O)Oc1ccccc1 (stereo partly drawn)	> 10 µM	> 10 µM	> 100 µM	> 100 µM	> 100 µM	> 10 µM			
C=C(OCC)c1nc(N)nc2c1ncn2[C@@H]1O[C@H](CO)[C@@H](O)[C@@]1(C)O	> 10 µM	> 10 µM	> 100 µM	> 100 µM	> 100 µM	> 10 µM			
CCOC(=O)[C@H](C)NP(=O)(OC[C@H]1O[C@@H](n2cnc3c(P(=O)(OCC)OCC)nc(N)nc32)[C@](C)(O)[C@@H]1O)Oc1ccccc1 (stereo partly drawn)	> 10 µM	> 10 µM	> 100 µM	> 100 µM	> 100 µM	> 10 µM			
C[C@@]1(O)[C@H](O)[C@@H](CO)O[C@H]1n1cnc2c(N)nc(N=[N+]=[N-])nc21	> 10 µM	> 10 µM	> 100 µM	> 100 µM	> 100 µM	> 10 µM			
CCOC(=O)[C@H](C)NP(=O)(OC[C@H]1O[C@@H](n2cnc3c(OC)nc(Cl)nc32)[C@](C)(O)[C@@H]1O)Oc1ccccc1 (stereo partly drawn)	6.3 µM	9.9 µM	> 100 µM	> 100 µM	> 100 µM	> 10 µM			
CCOP(=O)(OCC)c1nc(N)nc2c1ncn2[C@@H]1O[C@H](CO)[C@@H](O)[C@@]1(C)O	> 10 µM	> 10 µM	> 100 µM	> 100 µM	> 100 µM	> 10 µM			
CCOC(=O)[C@H](C)NP(=O)(OC[C@H]1O[C@@H](n2cnc3c(N)nc(N=[N+]=[N-])nc32)[C@](C)(O)[C@@H]1O)Oc1ccccc1 (stereo partly drawn)	2.3 µM	3 µM	> 100 µM	> 100 µM	> 100 µM	> 10 µM	metabolite_detected	metabolite_detected	metabolite_detected
CCOC(=O)[C@H](C)NP(=O)(OC[C@H]1O[C@@H](n2cnc3c(OC)nc(O)nc32)[C@](C)(O)[C@@H]1O)Oc1ccccc1 (stereo partly drawn)	> 10 µM	> 10 µM	> 100 µM	> 100 µM	> 100 µM	> 10 µM			

Second part, led by results:

EC50 (Hepatitis C virus)	EC90 (Hepatitis C virus)	SMILES	CC50 at 144 h [1]	CC50 at 144 h [2]	CC50 at 72 h [3]	CC50 at 96 h [4]	Drug metabolism [5]	Drug metabolism [6]	Drug metabolism [7]
> 10 µM	> 10 µM	C=C(OCC)c1nc(N)nc2c1ncn2[C@@H]1O[C@H](COP(=O)(N[C@@H](C)C(=O)OCC)Oc2ccccc2)[C@@H](O)[C@@]1(C)O (stereo partly drawn)	> 100 µM	> 100 µM	> 100 µM	> 10 µM			
0.3 µM	0.9 µM	CC(C)(CO)C(=O)SCCOP(=O)(NCc1ccccc1)OC[C@H]1O[C@@H](n2cnc3c(=O)[nH]c(N)nc32)[C@](C)(O)[C@@H]1O (stereo partly drawn)	> 100 µM	> 100 µM	> 100 µM	> 100 µM			
> 10 µM	> 10 µM	C[C@@]1(O)[C@H](O)[C@@H](CO)O[C@H]1n1cnc2c(N=[N+]=[N-])nc(N)nc21	> 100 µM	> 100 µM	> 100 µM	> 10 µM			
2.4 µM	8 µM	C[C@@]1(O)[C@H](O)[C@@H](CO)O[C@H]1n1cnc2c(ONC(=O)OCc3ccccc3)nc(N)nc21	> 100 µM	> 100 µM	> 100 µM	> 10 µM			
> 10 µM	> 10 µM	COc1nc(O)nc2c1ncn2[C@@H]1O[C@H](CO)[C@@H](O)[C@@]1(C)O	> 100 µM	> 100 µM	> 100 µM	> 10 µM			
4.8 µM	10 µM	CCOC(=O)[C@H](C)NP(=O)(OC[C@H]1O[C@@H](n2cnc3c(N)nc(ONC(=O)OCc4ccccc4)nc32)[C@](C)(O)[C@@H]1O)Oc1ccccc1 (stereo partly drawn)	> 100 µM	> 100 µM	> 100 µM	> 33 µM			
> 10 µM	> 10 µM	CCOC(=O)[C@H](C)NP(=O)(OC[C@H]1O[C@@H](n2cnc3c(N)nc(O)nc32)[C@](C)(O)[C@@H]1O)Oc1ccccc1 (stereo partly drawn)	> 100 µM	> 100 µM	> 100 µM	> 10 µM			
> 10 µM	> 10 µM	C[C@@]1(O)[C@H](O)[C@@H](CO)O[C@H]1n1cnc2c(N)nc(Cl)nc21	> 100 µM	> 100 µM	> 100 µM	> 10 µM			
1 µM	2.8 µM	CCOC(=O)[C@H](C)NP(=O)(OC[C@H]1O[C@@H](n2cnc3c(N)nc(OC)nc32)[C@](C)(O)[C@@H]1O)Oc1ccccc1 (stereo partly drawn)	> 100 µM	> 100 µM	> 100 µM	> 10 µM	metabolite_detected	metabolite_detected	metabolite_detected
4.1 µM	9.2 µM	CCOC(=O)[C@H](C)NP(=O)(OC[C@H]1O[C@@H](n2cnc3c(OC)nc(ONC(=O)OCc4ccccc4)nc32)[C@](C)(O)[C@@H]1O)Oc1ccccc1 (stereo partly drawn)	> 100 µM	24 µM	> 100 µM	> 33 µM			
> 10 µM	> 10 µM	COc1nc(Cl)nc2c1ncn2[C@@H]1O[C@H](CO)[C@@H](O)[C@@]1(C)O	> 100 µM	> 100 µM	> 100 µM	> 10 µM			
> 10 µM	> 10 µM	CONc1nc(N)nc2c1ncn2[C@@H]1O[C@H](CO)[C@@H](O)[C@@]1(C)O	> 100 µM	> 100 µM	> 100 µM	> 10 µM			
> 10 µM	> 10 µM	CCOC(=O)[C@H](C)NP(=O)(OC[C@H]1O[C@@H](n2cnc3c(N)nc(NOC)nc32)[C@](C)(O)[C@@H]1O)Oc1ccccc1 (stereo partly drawn)	> 100 µM	> 100 µM	18 µM	> 10 µM			
1.7 µM	5.3 µM	CCOC(=O)[C@H](C)NP(=O)(OC[C@H]1O[C@@H](n2cnc3c(N)nc(Cl)nc32)[C@](C)(O)[C@@H]1O)Oc1ccccc1 (stereo partly drawn)	> 100 µM	> 100 µM	> 100 µM	> 10 µM			
> 10 µM	> 10 µM	COc1nc(ONC(=O)OCc2ccccc2)nc2c1ncn2[C@@H]1O[C@H](CO)[C@@H](O)[C@@]1(C)O	> 100 µM	> 100 µM	> 100 µM	> 10 µM			
